Source: PubChem (several laboratories)
NF-kB neuron act: raises NF-kB expression in human neuronal cells | NF-kB reporter expression; hits give high values | fold change at 12.5 µM | actives 1.6% (n = 190,000); in the data active means fold change above about 3.3
STAT1 act: increases IFN-gamma driven STAT1 reporter signal; NIH 3T3 STAT1-luciferase reporter, luminescence; 100% = IFN-gamma alone, no compound; activation (% of control), % at 5.5 µM; actives 2.6% (n = 200,000); AID 932;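 active means activation above the screen-wide mean activation plus 3 SD, cut at about 130% in these data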
APP 5'UTR act: APP 5'UTR luciferase reporter activation. SH-SY5Y APP 5'UTR luciferase reporter, luminescence; zero percent = DMSO vehicle wells. activation, % at 2 µM. actives 1% (n = 190,000);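 active means activation above a set limit, based on mean plus 3 SD of controls, cut at about 140% in these data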
FLuc inh counter: counter-screen for luciferase assay inhibitors: firefly luciferase inhibition. P08659. ATPLite firefly luciferase biochemical luminescence, 10 min. inhibition, % at 10 µM. actives 1.5% (n = 200,000). AID 1006;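 active means inhibition above about 50% when tested at 10 µM, limit read from the data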
Target sequence (P08659 whole entry, looked up): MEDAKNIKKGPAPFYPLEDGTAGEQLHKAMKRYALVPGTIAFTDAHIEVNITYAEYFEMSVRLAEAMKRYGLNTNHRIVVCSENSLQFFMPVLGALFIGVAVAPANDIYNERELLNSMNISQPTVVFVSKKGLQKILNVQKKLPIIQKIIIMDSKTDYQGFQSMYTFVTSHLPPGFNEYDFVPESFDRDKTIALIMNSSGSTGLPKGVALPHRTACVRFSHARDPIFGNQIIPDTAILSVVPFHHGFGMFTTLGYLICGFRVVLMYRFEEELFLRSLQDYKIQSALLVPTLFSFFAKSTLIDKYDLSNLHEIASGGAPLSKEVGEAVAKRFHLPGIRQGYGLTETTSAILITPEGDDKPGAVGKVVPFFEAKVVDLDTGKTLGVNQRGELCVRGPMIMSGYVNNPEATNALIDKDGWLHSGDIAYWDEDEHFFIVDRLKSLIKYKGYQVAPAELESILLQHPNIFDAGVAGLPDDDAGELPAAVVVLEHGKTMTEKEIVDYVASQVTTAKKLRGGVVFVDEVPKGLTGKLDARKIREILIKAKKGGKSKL
Pf gamet viab: kills late stage P. falciparum gametocytes | P. falciparum stage V gametocytes, ATP luminescence, 24 h | AID 743093 | inhibition, % at 10.9 µM | actives 0.065% (n = 150,000);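 active means inhibition above the mean plus 3 SD of compounds within the control limits, set per campaign, cut at about 38% in these data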
FLuc act counter: firefly luciferase counter-screen for stimulation assays | P08659 | ATPlite luciferase biochemical, luminescence, 10 min; 0 = ATP-free wells, 1 = DMSO control | activation factor at 10 µM | 200,000 tested, under 10 active | AID 1027;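 active means luciferase activation factor, scaled between plate controls, of at least 2 with compound at 10 µM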
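Assay system: Luciferase/luciferin detection reagent, cell-free biochemical luciferase assay / Also added: ATP substrate / Schedule: 10 min at ambient temperature / Measured by: luminescence measurement of luciferase light output / Benchmarks: low control with PBS replacing ATP, high control enzyme plus ATP without compound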
STAT1 activ conf: confirmation of STAT1 signaling activators. activation (% of control), % at 5.7 µM. actives 97% (n = 1,200). NIH 3T3 STAT1-luciferase reporter, IFN-gamma potentiation, luminescence; 100% = IFN-gamma EC80 alone, no compound. shares compounds with STAT1 act. AID 1262;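 active means activation above a set limit carried over from the earlier primary STAT1 screen, cut at about 140% in these data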
NFkB act STAT1ct: NF-kappaB activation in STAT1 activator counter-screen; HEK293T NF-kB luciferase reporter, TNF-alpha stimulated, luminescence; 100% = TNF-alpha with vehicle only; AID 1306; actives 43% (n = 1,200); shares compounds with STAT1 act; activation (% of control), % at 5.7 µM;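 active means activation above the mean of solvent-only control wells plus 3 SD, set per campaign, cut at about 130% in these data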;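 further: TNF-alpha given at a submaximal dose yielding about 80% of full reporter signal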
STAT3 act 2: human STAT3 activation in STAT1 activator counter-screen; shares compounds with STAT1 act; U3A cells STAT3-luciferase reporter, IL-6, luminescence; cells lack STAT1; 100 = IL-6 alone, no compound effect; activation (% of control), % at 5.7 µM; actives 46% (n = 1,200); AID 1316;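 active means activation above the solvent-only control well mean plus 3 SD, set per plate batch, cut at about 110% in these data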;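 further: higher means more STAT3 reporter activation so hits are non-selective activators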
A number is an active result; i = inactive; nt = no result shown. The list is not random: actives were taken first. Their share in the collection is about 3.5%.

SMILES | NF-kB neuron act | STAT1 act | APP 5'UTR act | FLuc inh counter | Pf gamet viab | FLuc act counter | STAT1 activ conf | NFkB act STAT1ct | STAT3 act 2
Cc1cc(C)cc(Nc2ncc3c(n2)CCCC3=O)c1 | i | 153.5 | 163.1 | i | i | i | 184.6 | i | i
CC(NC(=O)CSC(=S)N(C)C)C12CC3CC(CC(C3)C1)C2 (stereo unspecified) | i | i | i | i | nt | i | nt | nt | nt
Cc1ccc(NC(=O)/C(Cl)=C/c2ccccc2)cc1C | 9.13 | 176.9 | 138.8 | i | i | i | 230.4 | i | i
O=C(C1CC(c2ccc(F)cc2)=NO1)N1CCc2ccccc2C1 (stereo unspecified) | i | i | i | i | nt | i | nt | nt | nt
N/C(=N\OC(=O)c1ccccc1Cl)c1ccc(Cl)cc1 | 3.7 | 155 | i | 56 | i | i | 193 | i | 159
CC(=O)Nc1ccccc1C(=O)C(=O)Nc1ccc(C)c(C)c1 | i | i | i | i | i | i | nt | nt | nt
COc1ccc(Cn2c(/C=C/c3ccccc3)nc3ccccc32)cc1 | 6.13 | 157.4 | nt | 50.2 | i | i | 195.7 | 150.4 | 130.3
Cc1cc(=S)[nH]c2c(C)cccc12 | i | i | i | i | nt | i | nt | nt | nt
COc1ccc(C(=O)OCC(=O)c2ccc(C3CCCCC3)cc2)cc1 | i | i | i | i | i | i | nt | nt | nt
Cc1cccc(/C(N)=N/OC(=O)N2c3ccccc3Sc3ccccc32)c1 | i | i | i | i | nt | i | nt | nt | nt
Cc1cccc(/C(N)=N/OC(=O)c2ccc(Cl)cc2Cl)c1 | i | 161 | 139 | 90 | i | i | 222 | i | 114
Cc1ccc2cc3c(N)c(C(=O)N4CCOCC4)sc3nc2c1 | i | 156.3 | 178.0 | i | nt | i | i | i | 110.7
CO/N=C\CC(=O)Nc1ccc(Cl)cc1Cl | i | i | i | i | i | i | nt | nt | nt
COc1ccc(Cl)c2c1[nH]c1nc(SCc3cccnc3)nnc12 | i | i | i | i | i | i | nt | nt | nt
COc1ccc(-c2[nH]ncc2CN2CCC(c3ccncc3)CC2)cc1F | nt | nt | nt | nt | i | nt | nt | nt | nt
CCOC(=O)C1CCN(c2ncnc3c2cnn3-c2ccccc2)CC1 | i | i | i | i | i | i | nt | nt | nt
O=C(NC1=NCCS1)c1ccc(-c2ccc(Cl)cc2)o1 | 4.62 | 155.6 | i | 65.9 | nt | i | 186.9 | i | i
Cc1ccc2nc(NC(=O)c3ccc(OCC4CCCO4)cc3)sc2c1 (stereo unspecified) | i | 158.4 | i | i | nt | i | 147.5 | i | i
Cc1cc(C(=O)CN2C(=O)NC3(CCCCC3C)C2=O)c(C)n1Cc1cccs1 (stereo unspecified) | i | 154.7 | i | i | i | i | 175.2 | i | 124.6
CN(C(=O)c1ccc(NC(=O)Cc2cccc(NC(=O)C3CCCN(C(=O)C4CCCC4)C3)c2)cc1)C1CCCC1 (stereo unspecified) | nt | nt | nt | nt | i | nt | nt | nt | nt
Cc1ccn2c(c1)nc(=S)n2C(=O)c1ccccc1 | i | 283 | 189 | 96 | nt | i | 518 | 185 | 138
Clc1ccc(Cc2nn3c(Cn4nnc5ccccc54)nnc3s2)cc1 | i | i | i | i | i | i | nt | nt | nt
O=C(O)CNc1ccc(S(=O)(=O)C(F)(F)F)cc1[N+](=O)[O-] | nt | nt | nt | nt | i | nt | nt | nt | nt
CCn1c(-c2ccccc2)csc1=Nc1ccc(O)cc1 | nt | 163 | 152 | i | nt | i | 172 | i | 120
COC(=O)Cc1ccc2sc(-c3ccccc3)nc2c1 | 9.21 | 156.7 | 172.8 | 83.0 | nt | i | 182.6 | i | i
SMILES | NF-kB neuron act | STAT1 act | APP 5'UTR act | FLuc inh counter | Pf gamet viab | FLuc act counter | STAT1 activ conf | NFkB act STAT1ct | STAT3 act 2
c1cnc2ccc(C(c3nnnn3C3CCCC3)N3CCN4CCCC4C3)cc2c1 (stereo unspecified) | i | i | i | i | i | i | nt | nt | nt
Clc1ccc(-c2ccccc2)nn1 | nt | nt | nt | nt | i | nt | nt | nt | nt
CCC(CO)Oc1cc(NCc2ccc(C(F)(F)F)cc2)c2ncn(C(C)C)c2c1 (stereo unspecified) | nt | nt | nt | nt | i | nt | nt | nt | nt
NC(=NCCc1ccccc1)NC(=O)c1cc(Cl)ccc1O | nt | nt | nt | nt | i | nt | nt | nt | nt
CCOC(=O)c1cn2c(C)cccc2n1 | i | i | i | i | i | i | nt | nt | nt
O=C(O)c1ccc(N=NN2CCCC2)cc1 | i | i | i | i | nt | i | nt | nt | nt
Cc1ccsc1/C=N/Nc1nc2ccccc2[nH]1 | 5.32 | 152.7 | 145.3 | 74.4 | i | i | 192.8 | i | i
C=CCNC(=S)NNC(=O)COc1ccc2cc(Br)ccc2c1 | 3.4 | 152 | i | i | i | i | 152 | i | i
C/C(=N\NC(=O)c1nn(C)c(C)c1Br)c1ccc(NC(=O)c2ccoc2C)cc1 | i | 179 | i | i | i | i | i | i | i
COC(=O)c1ccccc1NC(=O)Cn1nc2n(C)c3ccccc3n2c(=O)c1=O | i | i | i | i | nt | i | nt | nt | nt
CC(=O)Nc1ccc(NC(=O)CSc2ccc([N+](=O)[O-])cn2)cc1 | nt | nt | nt | nt | i | nt | nt | nt | nt
Oc1c(C2=NCCNC(C(F)(F)F)=C2)ccc2ccccc12 | 6 | 199 | i | i | nt | i | 222 | 147 | 114
O=C(Nc1ccc2c(c1)CCC2)c1ccccc1 | 8 | 181 | 172 | 62 | i | i | 237 | i | i
CCc1ccc2nc(NC(=O)CCCc3cccs3)sc2c1 | i | i | nt | i | nt | i | nt | nt | nt
O=C(NCc1ccc(-c2nc3ccccc3s2)cc1)c1cc2ccccc2o1 | i | i | i | i | nt | i | nt | nt | nt
CCOC(=O)c1sc2nc3c(cc2c1N)COC(C(C)C)C3 (stereo unspecified) | i | 214.4 | 144.9 | i | i | i | 233.0 | i | i
COc1ccc(C(=O)N/C(=C/c2cccs2)c2nc3ccccc3[nH]2)cc1OC | i | i | i | i | nt | i | nt | nt | nt
CC(=O)Cc1nsc(Nc2ccc(C)cc2)n1 | i | 156 | i | i | i | i | 190 | 137 | 122
CC(=O)c1sc(Nc2nc3cc4c(cc3s2)OCO4)nc1C | i | 173.8 | i | i | i | i | 190.3 | 141.6 | i
C(=N\Nc1nc2ccccc2s1)/c1ccc2c(c1)OCO2 | 3.84 | 208.6 | 180.5 | i | i | i | 271.9 | i | 123.9
O=C1NC2(CCCCC2)C(=O)N1/N=C/c1ccc(O)cc1O | i | i | i | i | i | i | nt | nt | nt
FC(F)(F)c1cnc(-c2cnc3c(-c4ccc(Cl)cc4)cnn3c2)c(Cl)c1 | i | i | i | i | nt | i | nt | nt | nt
Cc1cc(C)n2cc(COc3ccc4ccccc4c3)nc2n1 | 8.03 | 176.3 | 146.1 | i | i | i | 214.1 | i | 117.4
Clc1ccc2nc3c4ccccc4cnn3c2c1 | 7.98 | 166.0 | 217.1 | 62.6 | i | i | 237.6 | i | 162.1
COc1ccc2nc(NS(=O)(=O)c3ccc(NC(C)=O)cc3)sc2c1 | i | i | i | i | nt | i | nt | nt | nt
CCOC(=O)C1CCCN(Cc2c(F)cccc2Cl)C1 (stereo unspecified) | i | i | i | i | nt | i | nt | nt | nt
C=CCNC(=S)NNC(=O)COc1ccc(Br)cc1 | i | i | i | i | nt | i | nt | nt | nt
c1ccc(CNCc2ccc3c(c2)OCO3)nc1 | i | i | i | i | nt | i | nt | nt | nt
